Results as given in ChEMBL document CHEMBL1275406, “Comparison of the antimicrobial effects of chlorine, silver ion, and tobramycin on biofilm” (2008).
Activity calls are given as the source filed them. The calls are words filed in the database; no cut-off is given here.

Assays:
[1] = test system: Pseudomonas aeruginosa; assay: Antimicrobial activity against Pseudomonas aeruginosa PAO1 assessed as log reduction in bacterial count at 10 mg/L after 50 mins by BacLight Live/Dead staining; type: functional
Outline: (§1)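 P. aeruginosa PAO1 biofilm grown on reactor coupons (24 h batch in 1/100-strength TSB, room temp, 100 rpm, then 24 h continuous flow in 1/300-strength TSB). Coupons rinsed and soaked unstirred in 10 mg/liter agent. Biofilm removed by sonication/vortexing in PBS. Counts by plate count (24 h, 37°C), CTC (1.6 μg/ml) or Syto9/propidium iodide stain on filtered cells, each normalized to DAPI total and to untreated biofilm; log10 reduction.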

[2] = test system: Pseudomonas aeruginosa; assay: Antimicrobial activity against Pseudomonas aeruginosa PAO1 grown as biofilm assessed as concentration and time required inactivate 2 log bacterial cells; type: functional
Outline: (§2)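 PAO1 biofilm grown 24 h batch then 24 h continuous flow on coupons, exposed to 10 mg/liter agent unstirred. Biofilm dislodged by sonication/vortexing, plate counted after 24 h at 37°C in triplicate. Log10 reduction plotted against concentration × contact time; CT for 2-log inactivation taken by extrapolating the curve. Experiments repeated 2–3 times.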

[3] = test system: Pseudomonas aeruginosa; assay: Antimicrobial activity against Pseudomonas aeruginosa PAO1 assessed as log reduction in bacterial count at 10 mg/L after 50 mins by CTC staining; type: functional; outline: as §1
[4] = test system: Pseudomonas aeruginosa; assay: Antimicrobial activity against Pseudomonas aeruginosa PAO1 grown as planktonic cells assessed as concentration and time required inactivate 2 log bacterial cells; type: functional
Outline: (§3)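 Washed overnight PAO1 cultures at 10^6 CFU/ml in 50 ml, exposed to agent at 1 or 10 mg/liter (data averaged) in capped flasks with slow magnetic stirring. Survival by plate count only. Log10 reduction plotted against CT (mg·min/liter); CT90 or 2-log CT read or extrapolated from the curve.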

[5] = test system: Pseudomonas aeruginosa; assay: Ratio of antimicrobial activity against Pseudomonas aeruginosa PAO1 grown as biofilm assessed as concentration and time required inactivate 2 log bacterial cells to antimicrobial activity against Pseudomonas aeruginosa PAO1 grown as planktonic cells assessed as concentration and time required inactivate 2 log bacterial cells; type: functional
Outline: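 Ratio computed as biofilm CT over planktonic CT for 2-log inactivation of PAO1. Biofilm values come from coupons exposed to 10 mg/liter agent. Planktonic values come from 10^6 CFU/ml suspensions exposed to 1 or 10 mg/liter. Both were measured by plate count.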

[6] = test system: Pseudomonas aeruginosa; assay: Antimicrobial activity against Pseudomonas aeruginosa PAO1 grown as biofilms; type: functional, organism-based; outline: as §2
[7] = test system: Pseudomonas aeruginosa; assay: Antimicrobial activity against Pseudomonas aeruginosa PAO1 grown as biofilm assessed as membrane integrity by BacLight Live/Dead staining; type: functional
Outline: (§4)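 P. aeruginosa PAO1 reactor-grown biofilm coupons soaked in 10 mg/liter agent without stirring. Coupons stained 1 h in the dark with BacLight Syto9/propidium iodide or CTC (1.6 μg/ml, 37°C) plus DAPI (10 μg/ml), then imaged by confocal microscopy. Ratios are read at the point where plate-count culturability fell to 60%, normalized to untreated biofilm.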

[8] = test system: Pseudomonas aeruginosa; assay: Antimicrobial activity against Pseudomonas aeruginosa PAO1 assessed as log reduction in bacterial count at 10 mg/L after 50 mins by plate count method; type: functional; outline: as §1
[9] = test system: Pseudomonas aeruginosa; assay: Antimicrobial activity against Pseudomonas aeruginosa PAO1 grown as biofilm assessed as respiratory activity by CTC-DAPI staining; type: functional, organism-based; outline: as §4
[10] = test system: Pseudomonas aeruginosa; assay: Antimicrobial activity against Pseudomonas aeruginosa PAO1 grown as planktonic cells assessed as concentration and time required inactivate 1 log bacterial cells; type: functional; outline: as §3

## NC[C@H]1O[C@H](O[C@H]2[C@H](O)[C@@H](O[C@H]3O[C@H](CO)[C@@H](O)[C@H](N)[C@H]3O)[C@H](N)C[C@@H]2N)[C@H](N)C[C@@H]1O [TOBRAMYCIN]
[1]
  FC: 0.2
[2]
  Activity: 1000 mg·min/L
[3]
  FC: 0.9
[4]
  Activity: 30 mg·min/L
[5]
  Ratio: 33
[6]
  Activity: Active
[7]
  Activity: 70%
[8]
  FC: 1.5
[9]
  Activity: Active
[10]
  Activity: 20 mg·min/L
